Measurements from different studies.
Each line is one published result; the experiments were not run side by side.
Organism: Staphylococcus aureus

Structure (SMILES)	assay	test system	setting	endpoint	value
COc1ccc(-c2ccc3c(N4CCOC[C@@H]4C)nc(N4CCOC[C@@H]4C)nc3n2)cc1CO	microbial growth	NCTC8325	–	MIC	> 30 µM
COc1ccc2nc(-n3nc(CC(C)C)c4c3-c3ccccc3C4=O)sc2c1	microbial growth, well diffusion	NCIM5021	125 µg/mL	inhibition zone	12 mm
O=C1NC(=S)N/C1=C\c1ccc(-c2ccc(N(c3ccccc3)c3ccccc3)cc2)c2ccccc12	microbial killing, broth dilution	ATCC43300	–	MBC	> 1000 µg/mL
Cn1cnc(-c2cc3nccc(Oc4ccc(NC(=S)NC(=O)Cc5ccccc5)cc4F)c3s2)c1	microbial growth	NCTC8325	–	MIC	> 30 µM
O=C1NC(=S)S/C1=C\c1c2ccccc2c(-c2ccc(N(c3ccccc3)c3ccccc3)cc2)c2ccccc12	microbial killing, broth dilution	ATCC25923	–	MBC	> 1000 µg/mL
NC(=O)c1ccc(-c2nc(-c3ccccn3)c(-c3ccc4c(c3)OCO4)[nH]2)cc1	microbial growth	NCTC8325	–	MIC	> 30 µM
COc1ccc2nc(-n3nc(C)c4c3-c3ccccc3C4=O)sc2c1	microbial growth, well diffusion	NCIM5021	1000 µg/mL	inhibition zone	13 mm
CN[C@H](CC(C)C)C(=O)N[C@H]1C(=O)N[C@@H](CC(N)=O)C(=O)N[C@H]2C(=O)N[C@H]3C(=O)N[C@H](C(=O)N[C@H](C(=O)O)c4cc(O)cc(O)c4-c4cc3ccc4O)[C@H](O)c3ccc(c(Cl)c3)Oc3cc2cc(c3O[C@@H]2O[C@H](CO)[C@@H](O)[C@H](O)[C@H]2O[C@H]2C[C@](C)(N)[C@H](O)[C@H](C)O2)Oc2ccc(cc2Cl)[C@H]1O	microbial growth, disc diffusion	ATCC29213	250 µg/disc, 24 h	inhibition zone	21 mm
[H]/N=C(/N)N[C@H]1[C@H](O)[C@@H](O)[C@H](O[C@@H]2O[C@@H](C)[C@](O)(C=O)[C@H]2O[C@@H]2O[C@@H](CO)[C@H](O)[C@@H](O)[C@@H]2NC)[C@@H](N/C(N)=N\[H])[C@@H]1O	microbial growth, well diffusion	NCIM5021	500 µg/mL	inhibition zone	22 mm
O=C(O)CN1C(=O)/C(=C/c2ccc(-c3ccc(N(c4ccccc4)c4ccccc4)cc3)c3ccccc23)NC1=S	microbial killing, broth dilution	ATCC6538	–	MBC	> 1000 µg/mL
